{"source": "paper PMC4369925", "about": "(Current molecular medicine, 2014)", "key": {"plasma kallikrein": {"system": "plasma kallikrein", "experiment": "Autoactivation of human plasma PK with rPKs, fluid-phase assay", "assay_type": "biochemical", "conditions": "1 h", "outline": "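Recombinant PK was expressed in stably transfected HEK cells in serum-free conditioned medium, purified by S-Sepharose cation exchange (pH 5.2, NaCl gradient) and dialysed into TBS pH 7.4. Plasma PK and rPKs, 25 nM each, were incubated in triplicate for 1 h at 37°C. […], kallikrein was assayed with or without a kallikrein inhibitor using 0.5 mM S2302 for 1 h at 37°C, read at 405 nm.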"}, "[1]": {"system": "PRCP1-dependent PK activation on HPAEC", "experiment": "PRCP1-dependent PK activation", "assay_type": "cell-based, human", "conditions": "25 nM rPK + 25 nM HK on HPAEC"}, "rPRCP activation of PK": {"system": "rPRCP activation of PK", "experiment": "rPRCP activation of PK bound to HK on microtiter plate", "assay_type": "biochemical, human", "conditions": "rPRCP 3 μg, HK-coated plate, 1 h", "outline": "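Plasma PK, wild-type rPK or mutant rPKs (25 nM) were added to HK-coated microtiter wells with or without recombinant PRCP in HEPES-carbonate buffer pH 7.1 for 1 h at 37°C. Some wells also received a peptide blocking PK–HK binding (0.1 mM). S2302 (0.5 mM) was then added for 1 h at 37°C and read at 405 nm; three experiments.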"}, "rPRCP1 [2]": {"molecular_target": "T1, rPRCP1 (Homo sapiens, UniProt P42785)", "T1 sequence (P42785 46-496)": "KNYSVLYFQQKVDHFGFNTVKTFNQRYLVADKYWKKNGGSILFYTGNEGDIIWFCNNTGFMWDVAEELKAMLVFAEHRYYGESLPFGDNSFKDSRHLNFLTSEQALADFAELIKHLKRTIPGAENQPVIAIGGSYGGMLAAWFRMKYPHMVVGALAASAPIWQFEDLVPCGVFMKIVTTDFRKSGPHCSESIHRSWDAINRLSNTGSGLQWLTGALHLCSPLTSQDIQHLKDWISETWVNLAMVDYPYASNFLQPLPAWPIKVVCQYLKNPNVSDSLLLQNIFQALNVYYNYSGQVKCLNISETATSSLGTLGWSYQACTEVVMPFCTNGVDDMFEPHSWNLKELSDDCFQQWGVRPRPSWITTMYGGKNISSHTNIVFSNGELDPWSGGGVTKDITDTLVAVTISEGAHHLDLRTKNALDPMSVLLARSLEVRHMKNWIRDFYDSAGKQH", "experiment": "Hydrolysis of X-Pro-pNA chromogenic substrates by rPRCP1", "assay_type": "biochemical", "conditions": "for ratio of Km to the Km of GPpNA: rPRCP1, X-Pro-pNA, 37°C 1 h, 405 nm, ratio <1 more selective than GPpNA", "outline": "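Recombinant PRCP1 was expressed in Schneider 2 cells. Increasing concentrations of X-Pro-pNA substrates were incubated with it in HEPES-carbonated buffer (pH 7.1, 2 mM CaCl2, 1 mM MgCl2, 0.1% gelatin) at 37°C for 1 h in the dark; two substrates needed 24 h. pNA release was read at 405 nm. Runs were in duplicate, at least 3 times, and data were fit to Michaelis–Menten.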"}, "rPRCP1 [3]": {"molecular_target": "T1, rPRCP1", "experiment": "Peptide inhibition of rPRCP1 hydrolysis of APpNA", "assay_type": "biochemical", "outline": "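Recombinant PRCP1 hydrolysis of APpNA was measured at 37°C with sub-saturating substrate relative to Km. The initial hydrolysis rate was read at 405 nm in triplicate. Percent inhibition = [1 − (sample − blank)/(total − blank)] × 100, and IC50 and inhibition type were derived from it.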"}}, "note": "Residues, ends and D or L forms follow the SMILES beside them.", "data": [{"compound": "Cc1cc(Oc2nc(Oc3cccc(C(=N)N)c3)c(F)c(NC(C)CCc3ccccc3)c2F)c(C(=O)O)cc1N(C)C", "note": "(centres unmarked) [PF048, reference compound]", "values": [{"measurement": "block of autoactivation of PK (in words)", "setting": "plasma kallikrein; 100 nM inhibitor, plasma PK 25 nM + rPK mutants 25 nM", "result": "block"}]}, {"compound": "wild type rPK: recombinant wild type human prekallikrein", "values": [{"measurement": "activation to plasma kallikrein on HPAEC (in words)", "setting": "[1]", "result": "less than half"}, {"measurement": "degree of activation by rPRCP relative to wild type plasma PK", "setting": "rPRCP activation of PK; 25 nM PK", "result": "about 66%"}]}, {"compound": "Ser-Pro-paranitroanilide [SPpNA]", "values": [{"measurement": "product turnover (kcat) compared with APpNA and GPpNA", "setting": "rPRCP1 [2]; rPRCP1, Michaelis-Menten fit", "result": "not significantly different"}, {"measurement": "ratio of Km to the Km of GPpNA", "setting": "rPRCP1 [2]", "result": 0.23}, {"measurement": "catalytic efficiency (kcat/Km), times higher than GPpNA", "setting": "rPRCP1 [2]; rPRCP hydrolysis", "result": "6-7 times"}, {"measurement": "catalytic efficiency (kcat/Km), fold higher than APpNA", "setting": "rPRCP1 [2]; rPRCP hydrolysis, printed as 'at least'", "result": "2-3 fold"}]}, {"compound": "rPK^P637A: recombinant PK, C-terminal Pro-Ala replaced by Ala-Ala", "values": [{"measurement": "activability by rPRCP (in words)", "setting": "rPRCP activation of PK; 25 nM rPK", "result": "significantly more activable by rPRCP than wild type rPK"}, {"measurement": "autoactivation of plasma PK (in words)", "setting": "plasma kallikrein; plasma PK 25 nM + rPK 25 nM, S2302", "result": "lower threshold for autoactivation"}]}, {"compound": "Ala-Pro-paranitroanilide [APpNA, reference compound]", "values": [{"measurement": "ratio of Km to the Km of GPpNA", "setting": "rPRCP1 [2]", "result": 0.4}]}, {"compound": "CSCC[C@H](NC(=O)[C@H](CCC(N)=O)NC(=O)[C@H](C)NC(=O)[C@H](CCCCN)NC(=O)CNC(=O)[C@@H](N)CC(=O)O)C(=O)N[C@@H](CCC(N)=O)C(=O)N[C@@H](CO)C(=O)N1CCC[C@H]1C(=O)N[C@@H](C)C(=O)O", "note": "[DGK10] (H-DGKAQMQSPA-OH)", "values": [{"measurement": "IC50", "setting": "rPRCP1 [3]", "result": 600, "unit": "µM"}]}]}
